From ChEMBL document CHEMBL1141613, “Conception of myeloperoxidase inhibitors derived from flufenamic acid by computational docking and structure modification” (Bioorg Med Chem, 2008)

Experiments:
Myeloperoxidase = molecular target: T1, Myeloperoxidase (Homo sapiens, UniProt P05164); assay: Inhibition of chlorinating activity of recombinant myeloperoxidase by taurine assay; type: single protein format
T1 sequence (P05164 whole entry): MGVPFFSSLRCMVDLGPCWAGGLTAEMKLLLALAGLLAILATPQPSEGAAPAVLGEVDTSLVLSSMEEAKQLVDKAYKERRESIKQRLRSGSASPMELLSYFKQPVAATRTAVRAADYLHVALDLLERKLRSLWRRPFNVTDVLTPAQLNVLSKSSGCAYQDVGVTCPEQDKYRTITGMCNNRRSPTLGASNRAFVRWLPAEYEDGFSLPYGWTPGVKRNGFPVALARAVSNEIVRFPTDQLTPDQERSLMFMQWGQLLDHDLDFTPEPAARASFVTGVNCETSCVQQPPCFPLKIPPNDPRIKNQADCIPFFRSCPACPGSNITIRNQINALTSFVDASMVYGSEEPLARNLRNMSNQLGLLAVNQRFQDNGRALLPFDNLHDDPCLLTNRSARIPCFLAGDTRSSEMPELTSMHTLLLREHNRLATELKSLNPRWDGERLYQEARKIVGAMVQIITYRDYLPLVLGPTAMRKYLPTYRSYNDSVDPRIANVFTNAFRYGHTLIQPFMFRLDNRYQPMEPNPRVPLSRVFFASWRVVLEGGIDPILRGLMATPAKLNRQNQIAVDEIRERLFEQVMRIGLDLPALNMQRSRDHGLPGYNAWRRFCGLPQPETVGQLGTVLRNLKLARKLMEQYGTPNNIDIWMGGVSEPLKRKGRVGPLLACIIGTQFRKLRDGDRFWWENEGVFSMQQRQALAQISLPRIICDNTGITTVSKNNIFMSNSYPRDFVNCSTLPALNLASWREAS
Procedure, shortened: (§1)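 Recombinant MPO (~25 nM) in pH 7.4 phosphate (10 mM)/NaCl 300 mM with taurine (15 mM) and compound (0–20 μM) at 37 °C; started with H2O2 (100 μM), stopped after 5 min with catalase. Taurine chloramine measured with TNB. No inhibitor = 0%, no H2O2 = 100%. At least 3 determinations. IC50 from three-parameter sigmoid fit.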

[1] = Hypochlorous acid scavenging activity at 4 uM by taurine assay; type: functional
Procedure, shortened: (§2)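 No enzyme; HOCl (60 μM) added to pH 7.4 phosphate buffer (10 mM phosphate/300 mM NaCl) with taurine (15 mM) and compound (0.5, 1, 2, 4 μM) at 37 °C. Catalase added after 5 min. Taurine chloramine quantified with 0.45 mM TNB.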

[2] = molecular target: T2, Myeloperoxidase (Homo sapiens) (UniProt P05164); assay: Inhibition of chlorinating activity of recombinant myeloperoxidase at 0.5 uM by taurine assay; procedure, shortened: as §1
T2 sequence (whole entry): T1 sequence (P05164 whole entry)

[3] = molecular target: T2, Myeloperoxidase (Homo sapiens); assay: Inhibition of chlorinating activity of recombinant myeloperoxidase at 2 uM by taurine assay; procedure, shortened: as §1
[4] = molecular target: T2, Myeloperoxidase (Homo sapiens); assay: Inhibition of chlorinating activity of recombinant myeloperoxidase at 1 uM by taurine assay; procedure, shortened: as §1
[5] = Hypochlorous acid scavenging activity at 0.5 uM by taurine assay; type: functional; procedure, shortened: as §2
[6] = molecular target: T2, Myeloperoxidase (Homo sapiens); assay: Inhibition of chlorinating activity of recombinant myeloperoxidase at 4 uM by taurine assay; procedure, shortened: as §1
[7] = Hypochlorous acid scavenging activity at 1 uM by taurine assay; type: functional; procedure, shortened: as §2
[8] = Hypochlorous acid scavenging activity at 2 uM by taurine assay; type: functional; procedure, shortened: as §2
[9] = LDL oxidation at 300 uM by ELISA
[10] = LDL oxidation at 5 uM by ELISA
[11] = LDL oxidation at 30 uM by ELISA
[12] = LDL oxidation at 15 uM by ELISA

| Structure (SMILES) | IC50 (Myeloperoxidase) [µM] | Activity [1] [%] | inhibition [2] [%] | inhibition [3] [%] | inhibition [4] [%] | Activity [5] [%] | inhibition [6] [%] | Activity [7] [%] | Activity [8] [%] | level, % of control [9] [%] | level, % of control [10] [%] | level, % of control [11] [%] | level, % of control [12] [%] |
| --- | --- | --- | --- | --- | --- | --- | --- | --- | --- | --- | --- | --- | --- |
| O=C(Nc1ccc(C(=O)O)c(Nc2cccc(C(F)(F)F)c2)c1)c1ccccc1 | 58 | 2 | 11 | 25 | 15 | 1 | 35 | 0 | 0 | – | – | – | – |
| O=C(O)c1cc(O)ccc1Nc1cccc(C(F)(F)F)c1 | – | 2 | – | – | – | 2 | – | 2 | 2.5 | 53 | – | – | – |
| Nc1ccc(C(=O)O)c(Nc2cccc(C(F)(F)F)c2)c1 | – | 3 | – | – | – | 1 | – | 2 | 2 | 29 | 79 | 56 | 70 |
| O=C(O)c1cc(Br)ccc1Nc1cccc(C(F)(F)F)c1 | 1.8 | 4.9 | 36 | 65 | 51 | 3 | 79 | 2 | 3 | 29 | – | – | – |
| O=C(O)c1cc(Cl)ccc1Nc1cccc(C(F)(F)F)c1 | 1.6 | 1 | 29 | 57 | 42 | 1 | 74 | 0.4 | 2 | 112 | – | – | – |
| O=C(O)/C=C/C(=O)Nc1ccc(C(=O)O)c(Nc2cccc(C(F)(F)F)c2)c1 | > 100 | 2 | 0.3 | 0.1 | 0.6 | -1 | 0.3 | -1 | 0 | – | – | – | – |
| O=C(O)c1cccc(Nc2cccc(C(F)(F)F)c2)c1C(=O)O | > 100 | – | – | – | – | – | – | – | – | – | – | – | – |
| O=C(CCCO)Nc1ccc(C(=O)O)c(Nc2cccc(C(F)(F)F)c2)c1 | > 100 | 1 | 8.5 | 12.2 | 12 | 0 | 20 | 0 | -1 | – | – | – | – |
| O=C(O)c1ccccc1Nc1cccc(C(F)(F)F)c1 [FLUFENAMIC ACID] | 1.8 | 1.7 | 25 | 52 | 40 | 2 | 64 | 1.1 | 1.6 | 10 | 97 | 23 | 82 |
| NCCCC(=O)Nc1ccc(C(=O)O)c(Nc2cccc(C(F)(F)F)c2)c1 | 5.5 | 1 | 12 | 35 | 21 | 1 | 49 | 2 | 2 | – | – | – | – |
| O=C(O)c1ccc([N+](=O)[O-])cc1Nc1cccc(C(F)(F)F)c1 | 5 | 2 | 29 | 43 | 29 | 0 | 55 | 0 | 1 | 16 | 121 | 135 | 143 |
| O=C(O)c1cc(F)ccc1Nc1cccc(C(F)(F)F)c1 | 1.8 | 3 | 37 | 63 | 49 | 3.3 | 76 | 2 | 1.9 | 9 | – | – | – |
| CC(=O)Nc1ccc(C(=O)O)c(Nc2cccc(C(F)(F)F)c2)c1 | 14 | 1 | 12 | 33 | 24 | 1 | 42 | 2 | 2 | 29 | 122 | 61 | 86 |
